In ChEMBL document CHEMBL1137710, “Synthesis and in vitro antitumor activity of new quinoxaline derivatives” (2009):

How the values were obtained:
Format in all cases: functional
EKVX = assay: Growth inhibition of human EKVX cells after 48 hrs by sulforhodamine B assay
Method in brief: (§1)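 NCI 60-human-tumor-cell-line panel, with compounds tested over a 5-log dose range. Values are taken from dose-response curves as log10 molar concentrations: GI50 is 50% net growth inhibition, TGI is total growth inhibition, and LC50 is 50% net cell death.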

RXF 393 = assay: Growth inhibition of human RXF393 cells after 48 hrs by sulforhodamine B assay; conditions: RXF 393, 48 h; method in brief: as §1
A549 = assay: Growth inhibition of human A549 cells after 48 hrs by sulforhodamine B assay; conditions: A549, 48 h; method in brief: as §1
MDA-MB-231 = assay: Growth inhibition of human MDA-MB-231 cells after 48 hrs by sulforhodamine B assay; conditions: MDA-MB-231, 48 h; method in brief: as §1
SN12C = assay: Growth inhibition of human SN12C cells after 48 hrs by sulforhodamine B assay
Method in brief: (§2)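 Run in the NCI 60-human-tumour-cell-line panel, tested over a 5-log dose range. Dose–response curves gave three values per cell line, each as a log10 molar concentration: GI50 (50% inhibition of net cell growth), TGI (total inhibition of net growth) and LC50 (50% net cell death). The mean graph midpoint is the arithmetic mean over all lines, with insensitive lines entered at the highest concentration tested.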

SF-295 = assay: Growth inhibition of human SF295 cells after 48 hrs by sulforhodamine B assay; conditions: SF-295, 48 h; method in brief: as §1
NCI-H226 = assay: Growth inhibition of human NCI-H226 cells after 48 hrs by sulforhodamine B assay; conditions: NCI-H226, 48 h; method in brief: as §1
SK-OV-3 = assay: Growth inhibition of human SKOV3 cells after 48 hrs by sulforhodamine B assay; conditions: SK-OV-3, 48 h; method in brief: as §1
SNB-75 = assay: Growth inhibition of human SNB75 cells after 48 hrs by sulforhodamine B assay; conditions: SNB-75, 48 h; method in brief: as §2
UACC-257 = assay: Growth inhibition of human UACC257 cells after 48 hrs by sulforhodamine B assay; conditions: UACC-257, 48 h; method in brief: as §2
MOLT-4 = assay: Growth inhibition of human MOLT4 cells after 48 hrs by sulforhodamine B assay; conditions: MOLT-4, 48 h; method in brief: as §1
TK-10 = assay: Growth inhibition of human TK10 cells after 48 hrs by sulforhodamine B assay; conditions: TK-10, 48 h; method in brief: as §2
OVCAR-5 = assay: Growth inhibition of human OVCAR5 cells after 48 hrs by sulforhodamine B assay; conditions: OVCAR-5, 48 h; method in brief: as §1
KM12 = assay: Growth inhibition of human KM12 cells after 48 hrs by sulforhodamine B assay; conditions: KM12, 48 h; method in brief: as §1
SR = assay: Growth inhibition of human SR cells after 48 hrs by sulforhodamine B assay; method in brief: as §2
NCI-H23 = assay: Growth inhibition of human NCI-H23 cells after 48 hrs by sulforhodamine B assay; conditions: NCI-H23, 48 h; method in brief: as §1
BT-549 = assay: Growth inhibition of human BT549 cells after 48 hrs by sulforhodamine B assay; conditions: BT-549, 48 h; method in brief: as §1
ACHN = assay: Growth inhibition of human ACHN cells after 48 hrs by sulforhodamine B assay
HCT-116 = assay: Growth inhibition of human HCT116 cells after 48 hrs by sulforhodamine B assay; conditions: HCT-116, 48 h; method in brief: as §1
DU-145 = assay: Growth inhibition of human DU145 cells after 48 hrs by sulforhodamine B assay; conditions: DU-145, 48 h; method in brief: as §1
SK-MEL-5 = assay: Growth inhibition of human SK-MEL-5 cells after 48 hrs by sulforhodamine B assay; conditions: SK-MEL-5, 48 h; method in brief: as §1
HOP-92 = assay: Growth inhibition of human HOP92 cells after 48 hrs by sulforhodamine B assay; conditions: HOP-92, 48 h; method in brief: as §1
NCI-H460 = assay: Growth inhibition of human NCI-H460 cells after 48 hrs by sulforhodamine B assay; conditions: NCI-H460, 48 h; method in brief: as §1
COLO 205 = assay: Growth inhibition of human COLO205 cells after 48 hrs by sulforhodamine B assay; conditions: COLO 205, 48 h; method in brief: as §1
A498 = assay: Growth inhibition of human A498 cells after 48 hrs by sulforhodamine B assay; conditions: A498, 48 h; method in brief: as §1
SF-539 = assay: Growth inhibition of human SF539 cells after 48 hrs by sulforhodamine B assay; conditions: SF-539, 48 h; method in brief: as §1
SK-MEL-2 = assay: Growth inhibition of human SK-MEL-2 cells after 48 hrs by sulforhodamine B assay; conditions: SK-MEL-2, 48 h; method in brief: as §1
HT-29 = assay: Growth inhibition of human HT-29 cells after 48 hrs by sulforhodamine B assay; conditions: HT-29, 48 h; method in brief: as §1
[1] = read-out: pLC50 (the source's name) (converted)

For Nc1cc(N)c2nc(-c3ccccc3)c(Sc3ccc(F)cc3)nc2c1, the GI50 (EKVX) was 20.4 µM, the LC50 (50% net cell kill) (EKVX) was 83.2 µM and the TGI (EKVX; read-out: pTGI (converted)) was 41.7 µM. For the same compound, the GI50 (RXF 393) was over 100 µM, the CC50 (RXF 393; [1]) was over 100 µM and the TGI (RXF 393; read-out: pTGI (converted)) was over 100 µM. For the same compound, the GI50 (A549) was 13.5 µM, the LC50 (A549) was 70.8 µM and the TGI (A549; read-out: pTGI (converted)) was 30.9 µM. For the same compound, the GI50 (MDA-MB-231) was 17.4 µM, the CC50 (MDA-MB-231; [1]) was 83.2 µM and the TGI (MDA-MB-231; read-out: pTGI (converted)) was 38 µM. For the same compound, the GI50 (SN12C) was over 100 µM, the CC50 (SN12C; [1]) was over 100 µM and the TGI (SN12C; read-out: pTGI (converted)) was over 100 µM. For the same compound, the GI50 (SF-295) was 13.8 µM, the LC50 (50% net cell kill) (SF-295) was 64.6 µM and the TGI (SF-295; read-out: pTGI (converted)) was 30.2 µM. The GI50 (NCI-H226) was 19.1 µM, the LC50 (NCI-H226) was over 100 µM and the TGI (NCI-H226; read-out: pTGI (converted)) was 46.8 µM. It also gave a GI50 (SK-OV-3) of 15.8 µM, a CC50 (SK-OV-3; [1]) of 63.1 µM and a TGI (SK-OV-3; read-out: pTGI (converted)) of 31.6 µM. It also gave a GI50 (SNB-75) of 20.9 µM, an LC50 (SNB-75) of over 100 µM and a TGI (SNB-75; read-out: pTGI (converted)) of 47.9 µM. The GI50 (UACC-257) was 16.6 µM, the CC50 (UACC-257; [1]) was 60.3 µM and the TGI (UACC-257; read-out: pTGI (converted)) was 31.6 µM. For the same compound, the GI50 (MOLT-4) was over 100 µM, the LC50 (MOLT-4) was over 100 µM and the TGI (MOLT-4; read-out: pTGI (converted)) was over 100 µM. For the same compound, the GI50 (TK-10) was over 100 µM, the CC50 (TK-10; [1]) was over 100 µM and the TGI (TK-10; read-out: pTGI (converted)) was over 100 µM. It also gave a GI50 (OVCAR-5) of 19.1 µM, a CC50 (OVCAR-5; [1]) of over 100 µM and a TGI (OVCAR-5; read-out: pTGI (converted)) of 45.7 µM. The GI50 (KM12) was 20.9 µM, the LC50 (50% net cell kill) (KM12) was over 100 µM and the TGI (KM12; read-out: pTGI (converted)) was 49 µM. It also gave a GI50 (SR) of 35.5 µM, an LC50 (concentration giving 50% net cell death) (SR) of over 100 µM and a TGI (SR; read-out: pTGI (converted)) of over 100 µM. The GI50 (NCI-H23) was 19.1 µM, the LC50 (50% net cell kill concentration) (NCI-H23) was 81.3 µM and the TGI (NCI-H23; read-out: pTGI (converted)) was 39.8 µM. For the same compound, the GI50 (BT-549) was 21.9 µM, the CC50 (BT-549; [1]) was 89.1 µM and the TGI (BT-549; read-out: pTGI (converted)) was 43.7 µM. It also gave a GI50 (ACHN) of over 100 µM, a CC50 (ACHN; [1]) of over 100 µM and a TGI (ACHN; read-out: pTGI (converted)) of over 100 µM. The GI50 (HCT-116) was 14.8 µM, the LC50 (concentration causing 50% net cell death) (HCT-116) was 55 µM and the TGI (HCT-116; read-out: pTGI (converted)) was 28.2 µM. The GI50 (DU-145) was over 100 µM, the CC50 (DU-145; [1]) was over 100 µM and the TGI (DU-145; read-out: pTGI (converted)) was over 100 µM. The GI50 (SK-MEL-5) was 15.5 µM, the CC50 (SK-MEL-5; [1]) was 70.8 µM and the TGI (SK-MEL-5; read-out: pTGI (converted)) was 33.1 µM. It also gave a GI50 (HOP-92) of 22.9 µM, an LC50 (50% net cell death) (HOP-92) of over 100 µM and a TGI (HOP-92; read-out: pTGI (converted)) of 55 µM. It also gave a GI50 (NCI-H460) of 21.9 µM, an LC50 (50% net cell kill) (NCI-H460) of over 100 µM and a TGI (NCI-H460; read-out: pTGI (converted)) of 66.1 µM. The GI50 (COLO 205) was 21.9 µM, the LC50 (50% net cell kill) (COLO 205) was over 100 µM and the TGI (COLO 205; read-out: pTGI (converted)) was 47.9 µM. It also gave a GI50 (A498) of over 100 µM, a CC50 (A498; [1]) of over 100 µM and a TGI (A498; read-out: pTGI (converted)) of over 100 µM. For the same compound, the GI50 (SF-539) was 21.4 µM, the LC50 (SF-539) was 75.9 µM and the TGI (SF-539; read-out: pTGI (converted)) was 39.8 µM. For the same compound, the GI50 (SK-MEL-2) was 38 µM, the CC50 (SK-MEL-2; [1]) was over 100 µM and the TGI (SK-MEL-2; read-out: pTGI (converted)) was over 100 µM. The GI50 (HT-29) was 17.8 µM, the LC50 (HT-29) was over 100 µM and the TGI (HT-29; read-out: pTGI (converted)) was 45.7 µM.
